Experiment [1] in a line: Peg3 promoter reporter inhibitors, retest, confirmation, cell-based, HeLa, luciferase reporter, single concentration (AID 602417;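 active = at 20 µM dose, 40% or more inhibition averaged across four replicates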). The following applies: HeLa PEG-Prom luciferase reporter, luminescence, overnight; at 20 µM; stronger effect = higher value. In general terms: Reporter assays use an easily measured gene product as a stand-in for the process of interest.
Experiment [2] has as its target PEG-3 (UniProt Q6IN02). Nature of the experiment: Peg3 promoter luciferase inhibitors, potency, dose response, cell-based, HeLa, CREF/GAPDH counter-screen panel (AID 624167). The following applies: CREF/GAPDH counter-screens; HeLa PEG-Prom luciferase reporter, overnight, run 1, dose range 1, at 100 µM (top of the series) unless noted. (In general: Counterscreens check selectivity or assay interference.)

Experiment [3] deals with PEG-3 (UniProt Q6IN02). The experiment is described as above. The settings on record: CREF/GAPDH counter-screens; HeLa PEG-Prom luciferase reporter, overnight, run 2, dose range 1, at 100 µM (top of the series) unless noted.
Sequence of PEG-3 (Q6IN02 whole entry, looked up): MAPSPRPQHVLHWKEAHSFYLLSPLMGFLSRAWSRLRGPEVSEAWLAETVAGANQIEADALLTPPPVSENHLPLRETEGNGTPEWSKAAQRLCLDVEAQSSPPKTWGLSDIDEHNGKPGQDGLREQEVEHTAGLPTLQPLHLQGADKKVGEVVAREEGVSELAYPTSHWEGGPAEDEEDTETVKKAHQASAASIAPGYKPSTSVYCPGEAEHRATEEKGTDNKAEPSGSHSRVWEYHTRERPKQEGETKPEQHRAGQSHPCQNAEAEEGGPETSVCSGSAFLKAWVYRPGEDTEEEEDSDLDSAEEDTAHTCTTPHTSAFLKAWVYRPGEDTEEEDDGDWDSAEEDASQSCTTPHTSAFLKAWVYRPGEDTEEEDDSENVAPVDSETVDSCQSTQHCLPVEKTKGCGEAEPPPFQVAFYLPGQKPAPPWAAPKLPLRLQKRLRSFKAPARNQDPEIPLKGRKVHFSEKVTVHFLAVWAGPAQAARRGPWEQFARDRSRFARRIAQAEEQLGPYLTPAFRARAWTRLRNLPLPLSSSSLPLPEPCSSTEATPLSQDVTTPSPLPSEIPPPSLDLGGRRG
Experiment [4] can be described thus: inhibitors of PAF-induced NF-kB signaling, retest, confirmation, cell-based, GFP fluorescence, single concentration (AID 602472).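 Note: stimulus PAF is a Pseudomonas aeruginosa filtrate and not platelet activating factor; plate controls were DMSO wells with stimulus for no effect and unstimulated DMSO wells for full effect.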 The following applies: KKLEB CF airway cells, overnight, at 5 µM, stronger effect = higher value. The method in brief: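 Assay system: KKLEB immortalized cystic fibrosis airway epithelial cells with NFkB-GFP reporter. Buffer or medium: medium with 2% FBS for cells, serum-free medium for stimulus. Dosing: 5 µM single dose. Times: 2 h compound pretreatment at 37 °C, overnight PAF exposure. Measured by: GFP fluorescence of NFkB reporter.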

Experiment [5] is described as follows: inhibitors of PAF-induced NFkB signaling in CF airway cells, dose response, cell-based, uHTS hits, panel, cytotoxicity readout (AID 624344). The following applies: CF bronchial epithelial cells, PAF-induced NFkB reporter inhibition, with PAF, run 1; at 79 µM (top of the series) unless noted.
Test in experiment [6]: as above
The following applies: CF bronchial epithelial cells, PAF-induced NFkB reporter inhibition, with PAF, run 2; at 79 µM (top of the series) unless noted.

Experiment [7] in a line: HIF-2a reporter inhibitor retest, confirmation, luminescence, 786-0 RCC cells (AID 651580;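 active = mean inhibition across four replicates of at least 40 percent at the single tested concentration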). The following applies: HIF-2a luciferase reporter luminescence, overnight, at 18.8 µM, stronger effect = higher value.
A short description of experiment [8]: HIF-1a luciferase reporter signal reduction – MiaPaCa-2 cells, single concentration, counter-screen for HIF-2a inhibitor project, confirmation (AID 651589;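 active = mean inhibition of the reporter signal across four replicates at the single tested dose of 50% or more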). The settings on record: MiaPaCa-2 HIF-1a luciferase reporter, desferoxamine, overnight; at 18.8 µM; stronger effect = higher value.

The other results are listed elsewhere or left out. The source made the active and inactive calls. Cut-off read from the data, not from the text of the source, unless noted: active = inhibition above about 40%; inactive = the rest.

On to `CNC(=O)c1ccsc1NC(=O)c1ccc(S(=O)(=O)N2CCc3ccccc32)cc1`, for which the values for the inhibition (in experiment [1]; with PEG-3 [2]; with PEG-3 [3]) were 52.4% (active), 65% and 63.5%, respectively.

Consider `Cc1nc(SCC(=O)Nc2cc(C)on2)c2c(C)c(C)sc2n1`, for which the inhibition (commonly the drop in the measured response relative to a control, in per cent) in experiment [1] was 33.6% (inactive).

`COc1ccc(NC(=O)c2cc(-c3cc(OC)c(OC)c(OC)c3)nc3ccccc23)c(OC)c1`: the inhibition in experiment [4] is 24.8% (inactive).

In the case of `Cc1c(C)c2ccc(OCC(=O)N3CCN(c4cccc(Cl)c4)CC3)cc2oc1=O`, the inhibition in experiment [4] is 10.3% (inactive).

On to `CCN1CCN(c2nc(Nc3cc(OC)ccc3OC)nc(Nc3cc(OC)ccc3OC)n2)CC1`, for which the results for the inhibition (in experiment [1]; with PEG-3 [2]; with PEG-3 [3]) were 70% (active), 47.9% and 53.1%, respectively.

Consider `NC(=O)c1sc2nc3c(c(-c4ccccc4)c2c1N)CCC3`, for which the values for the inhibition in experiment [4], in experiment [5] and in experiment [6] were 93.2% (active), 114% and 104%, respectively.

Turning to `COc1cc(OC)cc(C(=O)N[C@H](C(=O)Nc2nc3ccccc3[nH]2)C(C)C)c1`, the inhibition is 85.8% (active) in experiment [4], 84.2% in experiment [5] and 80.2% in experiment [6].

For `COc1ccc(NC(=S)SC)cc1OC`, the inhibition in experiment [4] is 39.3% (inactive).

As to `O=C(NNc1ccccc1Cl)C(O)(c1cccc(C(F)(F)F)c1)c1cccc(C(F)(F)F)c1`, the results for the inhibition in experiment [4], in experiment [5] and in experiment [6] were 63% (active), 115% and 105%, respectively.

Consider `C=C1C(=O)[C@]23C[C@H]1CCC2[C@@]1(C)C(C[C@@H]3O)[C@](C)(C(=O)O)CC[C@@H]1O` (stereo partly specified), for which the inhibition in experiment [4] is 83% (active); in experiment [5] it was 97.1%; in experiment [6] it was 104%.

For the compound `CCc1ccc(N(CC)c2ncnc3nc[nH]c23)cc1`, the inhibition in experiment [4] was 62.6% (active); in experiment [5], 101%; in experiment [6], 99.3%.

For the compound `O=C(CSc1nc(C2CC2)nc2ccccc12)Nc1cccc(O)c1`, the inhibition in experiment [4] was 50.6% (active); in experiment [5], 90.6%; in experiment [6] it was 79.8%.

For `COc1ccc(CNC(=O)/C(C#N)=C/c2cccc(OC)c2OC)cc1`, in experiment [4], the inhibition was 34.1% (inactive).

Turning to `O=C1Nc2ccccc2/C1=C/c1ccnc2ccccc12`, the inhibition in experiment [4] was 55% (active); in experiment [5], 106%; in experiment [6], 111%.

For `COC(=O)c1ccc(NC(=O)c2ccccc2NS(=O)(=O)c2ccccc2)cc1`, the inhibition is 69.8% (active) in experiment [4], 118% in experiment [5] and 105% in experiment [6].

With `CCCc1nc2c(c(=O)c3ccccc3n2C)c(=O)n1C1CCCCCC1`, the inhibition in experiment [4] was 46.9% (active).

In the case of `Cc1ccc(CCC(=O)Nc2ncc(Cc3cc(Cl)ccc3Cl)s2)o1`, the inhibition in experiment [4] is 83.8% (active); in experiment [5] it was 101%; in experiment [6], 101%.

In the case of `Cc1ccc(Cc2c(-c3ccco3)nc3ccc(Cl)cn23)cc1`, the inhibition in experiment [4] was -82.3% (inactive).

Turning to `Cc1ncc(CC(=O)n2cc(C(=O)c3cc(Cl)ccc3O)cn2)s1`, the inhibition in experiment [4] was 47.9% (active); in experiment [5], 100%; in experiment [6], 108%.

As to `O=C(Nc1ccc2oc(-c3ccc4ccccc4c3)nc2c1)c1cccs1`, the inhibition in experiment [4] is 38.7% (inactive).

Turning to `CC(=O)Oc1c(C(=O)c2nnc(C)o2)c(=O)n(Cc2ccccc2)c2ccccc12`, the inhibition in experiment [4] was 59% (active); in experiment [5], 112%; in experiment [6], 101%.

With `CC(C)CC1C(=O)N(Cc2cn(Cc3ccco3)nn2)CCS(=O)(=O)N1Cc1ccc(-c2ccc(Cl)c(Cl)c2)cc1` (stereo unspecified), the inhibition in experiment [4] is 45.6% (active).

In the case of `Cc1ccc([C@H]2C[C@H](O)[C@@H](n3cc(COC(=O)c4ccccc4)nn3)CN2CC2CCCCC2)cc1`, the inhibition in experiment [4] was -29.2% (inactive).

On to `c1nnc2c3c4c(sc3ncn12)CCC4`, for which, in experiment [4], the inhibition is 22.1% (inactive).

On to `CC(C)C[C@H]1CNC(=S)N1C[C@H]1CCCN1C[C@H](Cc1ccc(O)cc1)N1C[C@H](Cc2ccc(O)cc2)N(CC2CCCCC2)C1=S`, for which the inhibition in experiment [4] was 56.7% (active); in experiment [5], 104%; in experiment [6], 111%.

For the compound `CCOC(=O)C(C(=O)c1ccccc1)C(c1ccccc1)c1nccc2ccccc12` (stereo unspecified), the inhibition in experiment [4] is 14.4% (inactive).

On to `COc1cc(C2c3cc4c(cc3C(O)C3COC(=O)C23)OCO4)cc(OC)c1OC` (stereo unspecified), for which the inhibition in experiment [4] is 83.3% (active); in experiment [5] it was -0.395%; in experiment [6], 37.3%.

`CN(C)C(=O)c1cccc(-c2cnc3sc(NCc4ccc5c(c4)OCO5)nn23)c1`: the inhibition in experiment [4] is 97.2% (active); in experiment [5] it was 116%; in experiment [6] it was 106%.

Turning to `O=C(Nc1ccc(Cl)cc1)Nc1nnc(/C=C/c2ccccc2)s1`, the inhibition in experiment [4] was 50.8% (active).

On to `CC1(C)O[C@@H]2CC3C4C[C@H](F)C5=CC(=O)C=CC5(C)C4C(O)CC3(C)[C@]2(C(=O)CO)O1` (stereo partly specified), for which, in experiment [4], the inhibition was 27.4% (inactive).

`CCOC(=O)c1c(-c2ccccc2)oc2cc(Br)c(O)c(C=O)c12`: the inhibition was 90.8% (active) in experiment [4], 90.8% in experiment [5] and 84.3% in experiment [6].

Regarding `Cc1cccc2sc(N(CCCN(C)C)C(=O)CCS(=O)(=O)c3ccccc3)nc12`, the inhibition in experiment [4] is 84.3% (active); in experiment [7], 22.5% (inactive); in experiment [8] it was 98.9% (active); in experiment [5], 98.4%; in experiment [6] it was 102%.

On to `CCSc1nsc(NC(=O)Nc2cccc(C(C)=O)c2)n1`, for which the inhibition in experiment [4] was 98.9% (active); in experiment [5], 117%; in experiment [6], 97%.

With `C=CCc1cc(S(=O)(=O)c2ccc(O)c(CC=C)c2)ccc1O`, the values for the inhibition in experiment [4], in experiment [5] and in experiment [6] were 48.8% (active), 111% and 99.2%, respectively.

`Cc1cc2nc(-c3ccco3)c(Cc3cccc(F)c3)n2c(C)c1Br`: the inhibition in experiment [4] is -41.6% (inactive).

As to `C=CCSc1nsc(NC(=O)Nc2cccc(C(C)=O)c2)n1`, the inhibition in experiment [4] is 98.3% (active); in experiment [5], 109%; in experiment [6], 101%.

Turning to `COc1cncc(-c2cnc3sc(NCCc4ccccn4)nn23)c1`, the inhibition in experiment [4] is 76.6% (active); in experiment [5], 102%; in experiment [6] it was 109%.

For `COc1ccc(CNc2ncnc3ccccc23)cc1`, the inhibition in experiment [4] was 47.6% (active); in experiment [5], 112%; in experiment [6], 87%.

These data come from PubChem BioAssay.
